According to the EternaBench riboswitch data:

System: MS2 coat protein
Test: apparent Kd, MS2 coat protein; higher = weaker binding; RNA-MaP array; FMN 200 µM where present
How it was run: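 Designs were transcribed by stalled E. coli RNA polymerase on Illumina sequencing-chip clusters. They were titrated with SNAP-549-labelled MS2 coat protein from 0.7 or 1.5 nM, doubling to 3 µM, in 100 mM Tris-HCl pH 7.5, 80 mM KCl, 4 mM MgCl2, BSA, DTT, yeast tRNA and Tween-20, without and then with constant ligand. The apparent Kd is the median of filtered per-cluster fits after normalisation of green signal to red-channel RNA signal and control-cluster median Fmax.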

[1] = designed as: ON switch for flavin mononucleotide, no ligand
[2] = ligand present: flavin mononucleotide, designed as: ON switch for flavin mononucleotide
[3] = designed as: OFF switch for flavin mononucleotide, no ligand
[4] = ligand present: flavin mononucleotide, designed as: OFF switch for flavin mononucleotide

Sequence | apparent Kd [1] | apparent Kd [2] | apparent Kd [3] | apparent Kd [4]
AUUAUUUACAUAGGAUAUUGUUACAUGAGGAUCACCCAUGUUAUUUGGGAAUUAGGAAUAUUUUACAAGAAGGAUGUUGUUACA | 87.4 nM | 67 nM | – | –
CACUCAUGUCUAGGAUAUGAGUGACAAGCGCGAAGUUUUUUCGGCGCUAGCUCAGAAGGAGACAUGAGGAUCACCCAUGUAAGG | – | – | 69.1 nM | 18.2 nM
GAGGAAAGGUAGCCCGACGUACCAGCAGAAGGGUGAUCAGACAUGAGGAUCACCCAUGUAGGAACACAGGAUAUGCAUGCACUU | 80 nM | 27.8 nM | – | –
AGACGGAGCUGAGGAUAUAACAUGAGGAUCACCCAUGUAAGUCUCCAGGAAACUGGAGACAAAUGUUAGAAGGCAGCUCCGUCA | – | – | 39.8 nM | 51.2 nM
AUGAUACAUGAGGAUCACCCAUGUCACCUCACACGAGGAUAUCUGAAUCGAUUAGAUUACGGAGAAGGCGUGGAAA | 66.8 nM | 20.8 nM | – | –
UAGCUUGACGCAGGAUAUCCAGGGCUGAGAUGAGGAGAAGGGCGCCAAACAUGAGGAUCACCCAUGUAUUAUGCAGGGUCCUCA | – | – | 336 nM | 315 nM
UGUCGGAGCAGAGGAUAUUACAUGAGGAUCACCCAUGUAUGAACCAAUAGCUGGAAACAGCAAUGUAAGAAGGCUGCUCCAACA | – | – | 12.3 nM | 149 nM
GUAAAGUGAGGAUAUGGUAAUUUAAUUAUUAAUUAAUUAAUCCAGAAGGCACAUGAGGAUCACCCAUGUAAAUG | – | – | 31.9 nM | 63 nM
GGAUAGGACAGAGGAUAUAUGUGCUAGAGAUACUAGCAAAAUUUCCUCACAUGAGGAUCACCCAUGUAGAAGGCUGUCCUAUCG | – | – | 12.9 nM | 22 nM
GAUGGCUUAGGAUAUCAAAGUUACCACAUGAGGAUCACCCAUGUAUGGGAGAUGGAUAAAUGAGAAGGAGGGUGUU | – | – | 174 nM | 133 nM
ACAUGAUCAGGAUAUACAUGAGGAUCACCCAUGUUUAUCAAAAAAAGGCUUUCAUCAUGUAGAAGGGAUCUUGU | – | – | 20.4 nM | 65.7 nM
UUGGUCAGUCAGAAGGCUACAUUACAUGAGGAUCACCCAUGUCAAAAGUAGAGGAUAUGAAGUUCGCCAUGGUAAGAGCCUGUC | 34.7 nM | 6.26 nM | – | –
AGUGUGUGGCAGGAUAUUCCGGUCGUUGGUCGGGAAGAAGGGUCUACAUGAGGAUCACCCAUGUGACCGGUUGA | – | – | 25.6 nM | 25.6 nM
GGCUGACAUGUAGGAUAUCUGCACGUGUAGUGCAGAGAAGGACAUGAGGAUCACCCAUGUAUAGCGACUUCGGUCGCAACAGCC | – | – | 49.2 nM | 159 nM
CGCUAUGAUGGGUUUAAUGGAGCAUAGGAUAUGCUUGUACAUGAGGAUCACCCAUGUUAUAUUGUGCAGAAGGGUGCAUUUGCG | 433 nM | 157 nM | – | –
CCGGAAAUACAGGAUAUCGUAUCGGAUACGAUACGAGAAGGGUAUACAUGAGGAUCACCCAUGUGUCCUACCGG | – | – | 25.1 nM | 32 nM
AAUUAUUUUUGAGGAUAUCGUGGUGAAACACCACGAGAAGGCGAGAUACACAUGAGGAUCACCCAUGUGAGCCUGAUGCUUAUG | – | – | 16.1 nM | 14.4 nM
UAAUUGUGAGGAUAUUCGAAUAACACGGAGACGUGUUGUUCGGAGAAGGCACAUGAGGAUCACCCAUGUUCCUU | – | – | 17.5 nM | 102 nM
AGCUGUGGCCGAGGAUAUCUGUUUCAUAAAACCGAAAUAUAAUCGGACAUGAGGAUCACCCAUGUAGAGAAGGCGGUCUCAGCA | – | – | 16.6 nM | 14.9 nM

Sequence | apparent Kd [1] | apparent Kd [2] | apparent Kd [3] | apparent Kd [4]
GGGUACAUCGGAGGAUAUCAUGUCAAUACAUGAGGAUCACCCAUGUCGAUGGAGACAUCGGAGAUUGAGAAGGCCGAUGUACCG | 66.5 nM | 6.99 nM | – | –
AAUAUGGGAGGAUAUGCAUAGAUAAAGAAACAUGUUCAACCACAUGAGGAUCACCCAUGUAGAAGGCCCAUAUA | – | – | 34.6 nM | 129 nM
GCGCGCGUUGUGAGGAUAUUGUGUGUGAAAGCGCGCGAGAAGGCACAUGAGGAUCACCCAUGUAAGGUGUGUGU | – | – | 455 nM | 392 nM
GUAGCAUACCGAGGAUAUUCAUACCGGAAACGGACAUGAGGAUCACCCAUGUGGCUAAUGCCUUGGGAGAAGGCGGAAUGCUAC | 568 nM | 21.7 nM | – | –
GUUUAUUUACAGAAGGUGUUUUACAUGAGGAUCACCCAUGUUUAAAUUUAUAAAGAAUUUAUUUACAAGGAUAUGUACAAUUUU | 34.1 nM | 19 nM | – | –
AUCAGCUCGUCAGGAUAUACGUCAAUGCGUCAGCAGUGUGGUAAGAUCACAUGAGGAUCACCCAUGUAGAAGGGACGAGCUGAU | – | – | 125 nM | 572 nM
AAAAAGUGAGGAUAUACAUGAGGAUCACCCAUGUGAAAGUCGAAAAAAAAGACAAGAAGUAGAAGGCACAAAAA | – | – | 30.4 nM | 34.9 nM
GGGCUCGGAGGAUAUACAAUUCUGGGCUGAAAGGCUCGGGUACAUGAGGAUCACCCAUGUAGAAGGUCGGGUCU | – | – | 15.9 nM | 15.9 nM
GAGCUGCAGACAGGAUAUGAGGCCGCCAUGGUCUCAGAAGGGUCAUGUUCUACAUGAGGAUCACCCAUGUCGGACAGCUCGAAG | 134 nM | 11 nM | – | –
AUCUUUAAGGUAGGAUAUAGUAUGAUGGUUUAAUUAGAAGGAUCUCACAUGAGGAUCACCCAUGUAAUAGGAUUACCCAUGUAU | – | – | 54 nM | 43.6 nM
CGUGCGUCGACAGGAUAUACAGAUUGGCUCCGGUACAUGAGGAUCACCCAUGUAGAAGGGUCACGCGCGGAUAGAACAUUCUAA | – | – | 9.09 nM | 40.3 nM
AUUGGUGAGUAGAAGGUACGAUAUUAGUUAUAGUAAGGAUAUACUAACAUGAGGAUCACCCAUGUAUAAAUGGAUAAAUUAUCU | 11.7 nM | 8.98 nM | – | –
CGUGCGUAUGUGAGGAUAUGCUGGUCCUUGGAUCGGCAGAAGGCACAUGAGGAUCACCCAUGUGGUGUCGUUCG | – | – | 219 nM | 31.6 nM
AAUUCACAUGAGGAUCACCCAUGUCAGGAUAUGGUUACGCGGGUUUCGGUGCGUGUGGCCAGAAGGGACAGCUA | – | – | 65 nM | 80.5 nM
UCAUGGUAGCAGGAUAUGCUUGUUUUUUUUUUUGCAGAAGGGCUUACAUGAGGAUCACCCAUGUGUUAGGUCUA | – | – | 25.2 nM | 30.8 nM
GUAUUUUUACAGAAGGUGUAUUACAUGAGGAUCACCCAUGUAUUAUGGAAUAAAGUUGUUAUUUACAAGGAUAUGUACUAUUUU | 19.3 nM | 14.8 nM | – | –
CAGUAAGUAUUGCGAGGGUAGGAGCAGGAUAUCCCAUUGGCCCUCACAUGAGGAUCACCCAUGUGGGAGAAGGGCUAUUACGUC | – | – | 9.11 nM | 22.5 nM
UUAUGAGAGCAGGAUAUCUUAUAUGUGUAUUAAAGAGAAGGGCUCACAUGAGGAUCACCCAUGUGGUCCUAGAU | – | – | 44.2 nM | 309 nM
UUUUUGUGAGGAUAUCAGUAGUAGAACAAUAGUACUACUACUGAGAAGGCACAUGAGGAUCACCCAUGUUCCUU | – | – | 16 nM | 34.6 nM

Sequence | apparent Kd [1] | apparent Kd [2] | apparent Kd [3] | apparent Kd [4]
UCGGCGCGAGGAUAUACGUUUGCUCUUUUUCGUUUUUGUGUACAUGAGGAUCACCCAUGUAGAAGGCGCGCCGC | – | – | 17.9 nM | 63.7 nM
GGUAUGGACAGAGGAUAUACCGAUAGGAGAUACUAUCGACUAUUCCUCACAUGAGGAUCACCCAUGUAGAAGGCUGUCCAUACG | – | – | 17 nM | 65.5 nM
UAGGUGGAAGGAUAUACAUAUGGCCUAUGAGAUACUUCACGACAUGAGGAUCACCCAUGUAGAAGGUCUACCGU | – | – | 17.9 nM | 39.4 nM
AAGAAGUCAGGAUAUGCUGCUCGUCACUUGCGUGAUGAGUAGCAGAAGGGACAUGAGGAUCACCCAUGUAAAGU | – | – | 51.6 nM | 79.7 nM
CGAACCCGAGGAUAUCGUAAACCCGACAUGAGGAUCACCCAUGUCAUCCUCACGGCGCCACGAGAAGGCGGUGUUU | – | – | 56.5 nM | 160 nM
UCGUAUACACAAGGAUAUCAAUGAUUUGUGGAUCCUACAUGAGGAUCACCCAUGUUUUUAUAUUGUGAGAAGGUGUAGUGUCUU | 507 nM | 684 nM | – | –
AGUAUGCGGCAGGAUAUCCAUCCGCGAAAAGGUGGAGAAGGGCUGACAUGAGGAUCACCCAUGUGCGUUUUGUA | – | – | 56 nM | 40 nM
GUGCGUGGCUAGGAUAUUGUGGAGUUUAGUCAGCGAGAAGGAGCCACAUGAGGAUCACCCAUGUGGUGAAGCUC | – | – | 19.9 nM | 75 nM
UGUUAAUAAGAGAAGGAGGACUUCAUGAGGAUCACCCAUGUGUUAGUACUUAGGAUAUUUAAUAACAUGAGGAUCACCCAUGUC | 45.2 nM | 40.4 nM | – | –
UGGUACUAGGGAGGAUAUGGGAAAAUACAUGAGGAUCACCCAUGUUUAAGAAUGCCGAGAGGCAACUAGAAGGCCCUAGUACCU | 16.2 nM | 5.26 nM | – | –
GCUCUUGUCAAGAAGGGCUCGCGGUACGCUGCAGCAGGAUAUUGACAUGAGGAUCACCCAUGUCGACCGGAACAUCAUUGAGGG | – | – | 26.2 nM | 178 nM
AUAGCUGGGAAGUAAACUCGUGCGGCAGAAGGGUGAUACUGGACAUGAGGAUCACCCAUGUGCACACAGGAUAUGCCCGCGAGC | 207 nM | 35 nM | – | –
GGGUACAUCGGAGGAUAUCAUGUAAAUACAUGAGGAUCACCCAUGUCGAUAGAGACAUCGGAGAUUGAGAAGGCCGAUGUACCG | 41.7 nM | 300 nM | – | –
GGUGGACAUGAGGAUCACCCAUGUGAGGAUAUCGGCUGGCUAGCGGCGGAUGGCUUCUCGAGAAGGCGCAUAGU | – | – | 80.2 nM | 67.5 nM
CUGGUGUGAGGAUAUCAGGACACGCCCGAGGGCGUGUCAAAUGAGAAGGCACAUGAGGAUCACCCAUGUGGGAC | – | – | 42.3 nM | 99.6 nM
UGGGACGUCGUAGGAUAUGUAGGAUAUUCCUACAUGAGGAUCACCCAUGUUGACAUGGAAGAAGGACAGAAGGACGAUGUCCAU | 211 nM | 4.78 nM | – | –
AGCUGGUGACAGCAUCGAGCUAAACAUGAGGAUCACCCAUGUAGAAGGCUGUACGGUUACCGUACAGAGGAUAUACAAAGCUCG | – | – | 6.06 nM | 7.17 nM
AACAUACAUGAGGAUCACCCAUGUUCCGGCAGGCUAGGAUAUCAAUCGAAAGUGUUAUAAUGAGAAGGAGCAUAAA | 49 nM | 29.4 nM | – | –
